Source: ChEMBL document CHEMBL2146381, “Structure-activity relationship (SAR) study of ethyl 2-amino-6-(3,5-dimethoxyphenyl)-4-(2-ethoxy-2-oxoethyl)-4H-chromene-3-carboxylate (CXL017) and the potential of the lead against multidrug resistance in cancer treatment” (J Med Chem, 2012)

How the values were obtained:
HL-60 [1] = test: Cytotoxicity against human HL60 cells assessed as cell viability after 48 hrs by celltiter-blue assay; format: functional, cell-based; details: HL-60, 48 h
Summary of the method: (§1)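 Tumour cell growth inhibition was measured in vitro, following the lab's established procedure. IC50 values are the mean of at least two independent experiments, each run in triplicate.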

K562 [2] = test: Cytotoxicity against human K562 cells assessed as cell viability after 48 hrs by celltiter-blue assay; format: functional, cell-based; details: K562, 48 h; summary of the method: as §1
CCRF-CEM [3] = test: Cytotoxicity against human CCRF-CEM cells assessed as cell viability after 48 hrs by celltiter-blue assay; format: functional, cell-based; summary of the method: as §1
HL-60 [4] = test: Ratio of IC50 for human HL60/MX2 cells to IC50 for human HL60 cells; format: functional
Summary of the method: (§2)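 Each resistant subline and its matched parental line were tested in the same growth-inhibition assay, with IC50 taken as the mean of at least two independent experiments in triplicate. The MDR/parental IC50 ratio is reported as relative sensitivity: above 1 means resistance, below 1 means collateral sensitivity. Parental lines came from different sources for each resistant pair.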

HL-60 [5] = test: Ratio of IC50 for human HL60/ADR cells to IC50 for human HL60 cells; format: functional; summary of the method: as §2
HL-60 [6] = test: Ratio of IC50 for daunorubicin-resistant human HL60 cells to IC50 for human HL60 cells; format: functional; summary of the method: as §2
HL-60 [7] = test: Ratio of IC50 for doxorubicin-resistant human HL60 cells to IC50 for human HL60 cells; format: functional; summary of the method: as §2
K562 [8] = test: Ratio of IC50 for doxorubicin-resistant human K562 cells to IC50 for human K562 cells; format: functional; summary of the method: as §2
K562 [9] = test: Ratio of IC50 for human K562/HHT300 cells to IC50 for human K562 cells; format: functional; summary of the method: as §2
CCRF-CEM [10] = test: Ratio of IC50 for human CCRF-CEM/C2 cells IC50 for human CCRF-CEM cells; format: functional; summary of the method: as §2
CCRF-CEM [11] = test: Ratio of IC50 for human CCRF-CEM/VM-1-5 cells IC50 for human CCRF-CEM cells; format: functional; summary of the method: as §2
CCRF-CEM [12] = test: Ratio of IC50 for human CCRF-CEM/VLB100 cells IC50 for human CCRF-CEM cells; format: functional; summary of the method: as §2

SMILES: CC(C)(C)c1ccc(NC(=S)N/N=C2\C(=O)Nc3ccccc32)cc1
- IC50 (HL-60 [1]): 6.8 µM
- IC50 (K562 [2]): 26.9 µM
- IC50 (CCRF-CEM [3]): 7.05 µM
- Ratio IC50 (HL-60 [4]): 0.86
- Ratio IC50 (HL-60 [5]): 0.47
- Ratio IC50 (HL-60 [6]): 0.64
- Ratio IC50 (HL-60 [7]): 1
- Ratio IC50 (K562 [8]): 0.47
- Ratio IC50 (K562 [9]): 0.43
- Ratio IC50 (CCRF-CEM [10]): 0.58
- Ratio IC50 (CCRF-CEM [11]): 2.1
- Ratio IC50 (CCRF-CEM [12]): 0.66

SMILES: COC(=O)CC1C(C(=O)OC)=C(N)Oc2ccc(-c3cc(OC)cc(OC)c3)cc21 (racemic)
- IC50 (HL-60 [1]): 2.42 µM

SMILES: CCOC(=O)CC1C(C(=O)OC)=C(N)Oc2ccc(-c3cc(OC)cc(OC)c3)cc21 (racemic)
- IC50 (HL-60 [1]): 10.8 µM

SMILES: COc1cc(OC)cc(-c2ccc3c(c2)C(CC(=O)OCC2CO2)C(C(=O)OCC2CO2)=C(N)O3)c1 (racemic)
- IC50 (HL-60 [1]): > 80 µM

SMILES: CCOC(=O)CC1C(C#N)=C(N)Oc2ccc(-c3cc(OC)cc(OC)c3)cc21 (racemic)
- IC50 (HL-60 [1]): 19.6 µM

SMILES: CCOC(=O)CC1C(c2nc(-c3ccc(OC)cc3)no2)=C(N)Oc2ccc(-c3cc(OC)cc(OC)c3)cc21 (racemic)
- IC50 (HL-60 [1]): > 80 µM

SMILES: CCOC(=O)CC1C(C(=O)OCC)=C(N)Oc2ccc(-c3ccccc3F)cc21 (racemic)
- IC50 (HL-60 [1]): 73 µM

SMILES: CCOC(=O)CC1C(C(=O)OCC)=C(N)Oc2ccc(-c3cccc(F)c3)cc21 (racemic)
- IC50 (HL-60 [1]): 76.4 µM

SMILES: CCOC(=O)CC1C(C(=O)OCC)=C(N)Oc2ccc(-c3ccc(F)cc3)cc21 (racemic)
- IC50 (HL-60 [1]): 72.1 µM

SMILES: CCOC(=O)CC1C(C(=O)OCC)=C(N)Oc2ccc(-c3ccc(F)cc3F)cc21 (racemic)
- IC50 (HL-60 [1]): 76.6 µM

SMILES: CCOC(=O)CC1C(C(=O)OCC)=C(N)Oc2ccc(-c3cc(F)cc(F)c3)cc21 (racemic)
- IC50 (HL-60 [1]): 35.9 µM

SMILES: CCOC(=O)CC1C(C(=O)OCC)=C(N)Oc2ccc(-c3ccco3)cc21 (racemic)
- IC50 (HL-60 [1]): > 80 µM

SMILES: CCOC(=O)CC1C(C(=O)OCC)=C(N)Oc2ccc(-c3cccs3)cc21 (racemic)
- IC50 (HL-60 [1]): > 80 µM

SMILES: CCOC(=O)CC1C(C(=O)OCC)=C(N)Oc2ccc(-c3ccccn3)cc21 (racemic)
- IC50 (HL-60 [1]): 76.9 µM

SMILES: CCOC(=O)CC1C(C(=O)OCC)=C(N)Oc2ccc(-c3cccnc3)cc21 (racemic)
- IC50 (HL-60 [1]): 21.5 µM

SMILES: CCOC(=O)CC1C(C(=O)OCC)=C(N)Oc2ccc(-c3ccncc3)cc21 (racemic)
- IC50 (HL-60 [1]): 10.2 µM

SMILES: CCOC(=O)CC1C(C(=O)OCC)=C(N)Oc2ccc(-c3cncnc3)cc21 (racemic)
- IC50 (HL-60 [1]): 37.9 µM

SMILES: CCOC(=O)CC1C(C(=O)OCC)=C(N)Oc2ccc(-c3ccnc(OC)c3)cc21 (racemic)
- IC50 (HL-60 [1]): 10.2 µM

SMILES: CCOC(=O)CC1C(C(=O)OCC)=C(N)Oc2ccc(-c3cccc(N)c3)cc21 (racemic)
- IC50 (HL-60 [1]): 20.2 µM

SMILES: C#CCOC(=O)CC1C(C(=O)OCC)=C(N)Oc2ccc(-c3cccc(N)c3)cc21 (racemic)
- IC50 (HL-60 [1]): 3.4 µM

SMILES: C#CCOC(=O)CC1C(C(=O)OCC#C)=C(N)Oc2ccc(-c3cccc(NCCO)c3)cc21 (racemic)
- IC50 (HL-60 [1]): 0.63 µM

SMILES: C#CCOC(=O)CC1C(C#N)=C(N)Oc2ccc(-c3cccc(N)c3)cc21 (racemic)
- IC50 (HL-60 [1]): 43.9 µM

SMILES: CCOC(=O)CC1C(C(=O)OCC)=C(N)Oc2ccc(-c3ccc(N)cc3)cc21 (racemic)
- IC50 (HL-60 [1]): 22.3 µM

SMILES: C#CCOC(=O)CC1C(C(=O)OCC)=C(N)Oc2ccc(-c3ccc(N)cc3)cc21 (racemic)
- IC50 (HL-60 [1]): 10.5 µM

SMILES: C#CCOC(=O)CC1C(C(=O)OCC#C)=C(N)Oc2ccc(-c3ccc(N)cc3)cc21 (racemic)
- IC50 (HL-60 [1]): 0.61 µM
- IC50 (K562 [2]): 2.36 µM
- IC50 (CCRF-CEM [3]): 1.47 µM
- Ratio IC50 (HL-60 [4]): 1
- Ratio IC50 (HL-60 [5]): 0.26
- Ratio IC50 (HL-60 [6]): 0.27
- Ratio IC50 (HL-60 [7]): 0.6
- Ratio IC50 (K562 [8]): 1.08
- Ratio IC50 (K562 [9]): 1.1
- Ratio IC50 (CCRF-CEM [10]): 0.54
- Ratio IC50 (CCRF-CEM [11]): 0.42
- Ratio IC50 (CCRF-CEM [12]): 0.93

SMILES: CCOC(=O)CC1C(C(=O)OCC)=C(N)Oc2ccc(-c3cccc(NC)c3)cc21 (racemic)
- IC50 (HL-60 [1]): 7.45 µM

SMILES: C#CCOC(=O)CC1C(C(=O)OCC)=C(N)Oc2ccc(-c3cccc(NC)c3)cc21 (racemic)
- IC50 (HL-60 [1]): 7.13 µM

SMILES: C#CCOC(=O)CC1C(C(=O)OCC#C)=C(N)Oc2ccc(-c3cccc(NC)c3)cc21 (racemic)
- IC50 (HL-60 [1]): 0.88 µM

SMILES: C#CCOC(=O)CC1C(C(=O)OCC#C)=C(N)Oc2ccc(-c3cccc(N(C)C)c3)cc21 (racemic)
- IC50 (HL-60 [1]): 12 µM

SMILES: C#CCOC(=O)CC1C(C(=O)OCC)=C(N)Oc2ccc(-c3cccc(NCC)c3)cc21 (racemic)
- IC50 (HL-60 [1]): 17.2 µM

SMILES: C#CCOC(=O)CC1C(C(=O)OCC#C)=C(N)Oc2ccc(-c3cccc(NCC)c3)cc21 (racemic)
- IC50 (HL-60 [1]): 1.86 µM

SMILES: C#CCOC(=O)CC1C(C(=O)OCC#C)=C(N)Oc2ccc(-c3cccc(NC(=O)CCl)c3)cc21 (racemic)
- IC50 (HL-60 [1]): 5.3 µM

SMILES: CCOC(=O)CC1C(C(=O)OCC)=C(N)Oc2ccc(-c3cccc(C(N)=O)c3)cc21 (racemic)
- IC50 (HL-60 [1]): 5.4 µM

SMILES: C#CCOC(=O)CC1C(C(=O)OCC#C)=C(N)Oc2ccc(-c3cccc(-n4cnnn4)c3)cc21 (racemic)
- IC50 (HL-60 [1]): 1.62 µM

SMILES: C#CCOC(=O)CC1C(C(=O)OCC#C)=C(N)Oc2ccc(-c3ccc(NC)cc3)cc21 (racemic)
- IC50 (HL-60 [1]): 2.45 µM

SMILES: C#CCOC(=O)CC1C(C(=O)OCC#C)=C(N)Oc2ccc(-c3ccc(N(C)C)cc3)cc21 (racemic)
- IC50 (HL-60 [1]): 2.56 µM

SMILES: C#CCOC(=O)CC1C(C(=O)OCC)=C(N)Oc2ccc(-c3ccc(NCC)cc3)cc21 (racemic)
- IC50 (HL-60 [1]): 33 µM

SMILES: C#CCOC(=O)CC1C(C(=O)OCC#C)=C(N)Oc2ccc(-c3ccc(NCC)cc3)cc21 (racemic)
- IC50 (HL-60 [1]): 7.27 µM

SMILES: CCOC(=O)CC1C(C(=O)OCC)=C(N)Oc2ccc(-c3cc(OC)cc(OC)c3)cc21 (racemic)
- IC50 (HL-60 [1]): 10.7 µM

SMILES: CN(C)CC[C@H](CSc1ccccc1)Nc1ccc(S(=O)(=O)NC(=O)c2ccc(N3CCN(Cc4ccccc4-c4ccc(Cl)cc4)CC3)cc2)cc1[N+](=O)[O-] [ABT 737]
- IC50 (HL-60 [1]): 0.76 µM
- IC50 (K562 [2]): 34.7 µM
- IC50 (CCRF-CEM [3]): 0.74 µM
- Ratio IC50 (HL-60 [4]): 1.5
- Ratio IC50 (HL-60 [5]): 4.5
- Ratio IC50 (HL-60 [6]): 4.9
- Ratio IC50 (HL-60 [7]): 19.7
- Ratio IC50 (K562 [8]): 2.7
- Ratio IC50 (K562 [9]): 2.3
- Ratio IC50 (CCRF-CEM [10]): 0.2
- Ratio IC50 (CCRF-CEM [11]): 2.2
- Ratio IC50 (CCRF-CEM [12]): 0.3

SMILES: Nc1ccn([C@@H]2O[C@H](CO)[C@@H](O)[C@@H]2O)c(=O)n1 [CYTARABINE]
- IC50 (HL-60 [1]): 0.049 µM
- IC50 (K562 [2]): 14 µM
- IC50 (CCRF-CEM [3]): 0.006 µM
- Ratio IC50 (HL-60 [4]): 0.4
- Ratio IC50 (HL-60 [5]): 0.1
- Ratio IC50 (HL-60 [7]): 7.5
- Ratio IC50 (K562 [8]): 1.5
- Ratio IC50 (K562 [9]): 7
- Ratio IC50 (CCRF-CEM [10]): 4.1
- Ratio IC50 (CCRF-CEM [11]): 6.5
- Ratio IC50 (CCRF-CEM [12]): 1

SMILES: COc1cccc2c1C(=O)c1c(O)c3c(c(O)c1C2=O)C[C@@](O)(C(=O)CO)C[C@@H]3O[C@H]1C[C@H](N)[C@H](O)[C@H](C)O1 [DOXORUBICIN]
- IC50 (HL-60 [1]): 0.04 µM
- IC50 (K562 [2]): 0.44 µM
- IC50 (CCRF-CEM [3]): 0.11 µM
- Ratio IC50 (HL-60 [4]): 5.3
- Ratio IC50 (HL-60 [5]): >15
- Ratio IC50 (HL-60 [6]): >50
- Ratio IC50 (HL-60 [7]): >100
- Ratio IC50 (K562 [8]): >10
- Ratio IC50 (K562 [9]): >20
- Ratio IC50 (CCRF-CEM [10]): 6.7
- Ratio IC50 (CCRF-CEM [11]): >15

SMILES: CC[C@]1(O)C[C@H]2CN(CCc3c([nH]c4ccccc34)[C@@](C(=O)OC)(c3cc4c(cc3OC)N(C=O)[C@H]3[C@@](O)(C(=O)OC)[C@H](OC(C)=O)[C@]5(CC)C=CCN6CC[C@]43[C@@H]65)C2)C1 [VINCRISTINE]
- IC50 (HL-60 [1]): 6e-05 µM
- IC50 (K562 [2]): 0.0001 µM
- IC50 (CCRF-CEM [3]): 0.00017 µM
- Ratio IC50 (HL-60 [4]): 1
- Ratio IC50 (HL-60 [5]): 1
- Ratio IC50 (HL-60 [7]): >1000
- Ratio IC50 (K562 [8]): >1000
- Ratio IC50 (K562 [9]): >1000
- Ratio IC50 (CCRF-CEM [10]): 1
- Ratio IC50 (CCRF-CEM [11]): 1
- Ratio IC50 (CCRF-CEM [12]): >1000
